The source made the active and inactive calls. The rule behind the calls is not given here.
What was measured:
[1] = Activation of hedgehog signaling pathway in non-targeting siRNA treated mouse C3H10T1/2 cells assessed as effect on VDR expression at 0.5 uM after 24 hrs by qPCR analysis; type: cell-based; conditions: C3H 10T1/2
[2] = Inhibition of hedgehog signaling pathway in non-targeting siRNA treated mouse C3H10T1/2 cells assessed as effect on VDR expression at 0.5 uM after 24 hrs by qPCR analysis; type: cell-based; conditions: C3H 10T1/2
[3] = Inhibition of hedgehog signaling pathway in VDR-knockdown mouse C3H10T1/2 cells assessed as effect on VDR expression at 0.5 uM after 24 hrs by qPCR analysis; type: cell-based; conditions: C3H 10T1/2
[4] = Activation of hedgehog signaling pathway in VDR-knockdown mouse C3H10T1/2 cells assessed as effect on VDR expression at 0.5 uM after 24 hrs by qPCR analysis; type: cell-based; conditions: C3H 10T1/2
[5] = system: C3H 10T1/2; test: Effect on CYP24A1 RNA level in non-targeting siRNA treated mouse C3H10T1/2 cells at 0.5 uM after 24 hrs by qPCR analysis; type: functional, cell-based
[6] = Activation of hedgehog signaling pathway in VDR-knockdown mouse C3H10T1/2 cells assessed as effect on VDR expression at 5 uM after 24 hrs by qPCR analysis; type: cell-based; conditions: C3H 10T1/2
In short: (§1)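 C3H10T1/2 cells transfected 24 h after seeding with mouse VDR-specific or nontargeting siRNA plus Lipofectamine 2000 in medium with 0.5% FBS for 6 h, then complete medium overnight. Treated 24 h post-transfection (5 μM; calcitriol 0.5 μM). RNA and cDNA prepared 24 h later (48 h post-transfection), then qPCR of VDR, Gli1 and Cyp24A1. Representative experiment in triplicate.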

[7] = Inhibition of hedgehog signaling pathway-mediated GLI1 mRNA expression in human DaOY cells after 24 hrs by RT-PCR analysis; type: cell-based
In short: (§2)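 ASZ001 (murine BCC) or DAOY (human medulloblastoma) cells given analogue at a range of concentrations. Gli1 and Ptch mRNA quantified by qPCR. IC50 given as mean ± SEM of at least two experiments in triplicate.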

[8] = system: C3H 10T1/2; test: Effect on CYP24A1 RNA level in non-targeting siRNA treated mouse C3H10T1/2 cells at 5 uM after 24 hrs by qPCR analysis; type: functional, cell-based; in short: as §1
[9] = target: T1, Vitamin D3 receptor (Mus musculus) (UniProt P48281); test: Activation of VDR in mouse ASZ001 cells assessed as upregulation of CYP24A1 mRNA expression at 5 uM after 24 hrs by RT-PCR analysis relative to DMSO-treated control; type: cell-based
T1 sequence (whole entry): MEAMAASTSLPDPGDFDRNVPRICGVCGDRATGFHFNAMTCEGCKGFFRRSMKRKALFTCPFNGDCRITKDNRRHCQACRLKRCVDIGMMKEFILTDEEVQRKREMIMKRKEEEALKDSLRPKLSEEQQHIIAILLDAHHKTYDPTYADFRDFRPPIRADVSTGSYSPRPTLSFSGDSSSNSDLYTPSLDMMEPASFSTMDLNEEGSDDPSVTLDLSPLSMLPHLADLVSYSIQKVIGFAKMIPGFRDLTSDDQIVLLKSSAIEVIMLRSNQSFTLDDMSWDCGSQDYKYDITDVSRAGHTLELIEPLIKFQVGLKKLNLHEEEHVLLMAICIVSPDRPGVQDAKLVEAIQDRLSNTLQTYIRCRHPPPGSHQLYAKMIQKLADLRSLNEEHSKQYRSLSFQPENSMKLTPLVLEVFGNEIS
In short: (§3)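 Cyp24A1 mRNA read by qPCR after 24 h exposure at 5 μM. Up-regulation normalized to DMSO control, set to 1.0.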

[10] = Inhibition of hedgehog signaling pathway in non-targeting siRNA treated mouse C3H10T1/2 cells assessed as effect on VDR expression at 5 uM after 24 hrs by qPCR analysis; type: cell-based; conditions: C3H 10T1/2; in short: as §1
[11] = Inhibition of hedgehog signaling pathway in VDR-knockdown mouse C3H10T1/2 cells assessed as downregulation of GLI1 expression at 5 uM after 24 hrs by qPCR analysis; type: cell-based; conditions: C3H 10T1/2; in short: as §1
[12] = Inhibition of hedgehog signaling pathway-mediated GLI1 mRNA expression in mouse C3H10T1/2 cells after 24 hrs by RT-PCR analysis in presence of GDC-0449; type: cell-based; conditions: C3H 10T1/2
[13] = target: T1, Vitamin D3 receptor (Mus musculus); test: Activation of VDR in mouse C3H10T1/2 cells assessed as upregulation of CYP24A1 mRNA expression at 5 uM after 24 hrs by RT-PCR analysis relative to DMSO-treated control; type: cell-based; conditions: C3H 10T1/2; in short: as §3
[14] = Activation of hedgehog signaling pathway in non-targeting siRNA treated mouse C3H10T1/2 cells assessed as effect on VDR expression at 5 uM after 24 hrs by qPCR analysis; type: cell-based; conditions: C3H 10T1/2; in short: as §1
[15] = Inhibition of hedgehog signaling pathway in VDR-knockdown mouse C3H10T1/2 cells assessed as effect on VDR expression at 5 uM after 24 hrs by qPCR analysis; type: cell-based; conditions: C3H 10T1/2; in short: as §1
[16] = Inhibition of hedgehog signaling pathway-mediated PTCH mRNA expression in human DaOY cells after 24 hrs by RT-PCR analysis; type: cell-based; in short: as §2
[17] = Inhibition of hedgehog signaling pathway-mediated GLI1 mRNA expression in mouse C3H10T1/2 cells assessed as residual activity at 5 uM after 24 hrs by RT-PCR analysis relative to 20alpha-hydroxycholesterol/22(S)-hydroxycholesterol; type: cell-based; conditions: C3H 10T1/2
In short: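 C3H10T1/2 cells co-treated with analogue and the oxysterol Hh activators 20α-hydroxycholesterol plus 22(S)-hydroxycholesterol (5 μM each) for 24 h. Gli1 mRNA measured by qPCR as % of OHC-only control (100%). Analogue at 5 μM, or at 0.5 μM where stated.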

[18] = Inhibition of hedgehog signaling pathway-mediated PTCH mRNA expression in mouse C3H10T1/2 cells after 24 hrs by RT-PCR analysis; type: cell-based; conditions: C3H 10T1/2, 24 h
In short: (§4)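 OHC-stimulated C3H10T1/2 cells (20α- and 22(S)-hydroxycholesterol, 5 μM each) given analogue at a range of concentrations. Gli1 and Ptch mRNA quantified by qPCR. IC50 given as mean ± SEM of at least two experiments run in triplicate.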

[19] = Inhibition of hedgehog signaling pathway-mediated GLI1 mRNA expression in mouse C3H10T1/2 cells after 24 hrs by RT-PCR analysis; type: cell-based; conditions: for inhibition: C3H 10T1/2; for IC50: C3H 10T1/2, 24 h; in short: as §4
[20] = Inhibition of hedgehog signaling pathway-mediated PTCH mRNA expression in mouse ASZ001 cells up to 10 uM after 24 hrs by RT-PCR analysis; type: cell-based
[21] = Inhibition of hedgehog signaling pathway-mediated GLI1 mRNA expression in mouse ASZ001 cells after 24 hrs by RT-PCR analysis; type: cell-based; conditions: ASZ001, 24 h; in short: as §2
[22] = target: Protein smoothened (Homo sapiens) (UniProt Q99835); test: Displacement of BODIPY-cyclopamine from full length human SMO receptor overexpressed in HEK293T cells up to 10 uM after 4 hrs by flow cytometric analysis; type: cell-based; conditions: HEK-293T
In short: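 HEK293T cells transfected overnight with Myc-tagged full-length human Smo plasmid, split, then 2 days post-transfection incubated in DMEM/10% FBS with BODIPY-cyclopamine (5 nM) and test compound at 37 °C for 4 h. Cells trypsinized and resuspended in PBS. Bound BODIPY-cyclopamine read by flow cytometry. Transfection checked by anti-Myc staining. Representative experiment in triplicate.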

[23] = Inhibition of hedgehog signaling pathway in non-targeting siRNA treated mouse C3H10T1/2 cells assessed as downregulation of GLI1 expression at 5 uM after 24 hrs by qPCR analysis; type: cell-based; conditions: C3H 10T1/2; in short: as §1
[24] = target: T2, Vitamin D3 receptor (Homo sapiens) (UniProt P11473); test: Activation of VDR in human DaOY cells assessed as upregulation of CYP24A1 mRNA expression at 5 uM after 24 hrs by RT-PCR analysis relative to DMSO-treated control; type: cell-based; in short: as §3
T2 sequence (whole entry): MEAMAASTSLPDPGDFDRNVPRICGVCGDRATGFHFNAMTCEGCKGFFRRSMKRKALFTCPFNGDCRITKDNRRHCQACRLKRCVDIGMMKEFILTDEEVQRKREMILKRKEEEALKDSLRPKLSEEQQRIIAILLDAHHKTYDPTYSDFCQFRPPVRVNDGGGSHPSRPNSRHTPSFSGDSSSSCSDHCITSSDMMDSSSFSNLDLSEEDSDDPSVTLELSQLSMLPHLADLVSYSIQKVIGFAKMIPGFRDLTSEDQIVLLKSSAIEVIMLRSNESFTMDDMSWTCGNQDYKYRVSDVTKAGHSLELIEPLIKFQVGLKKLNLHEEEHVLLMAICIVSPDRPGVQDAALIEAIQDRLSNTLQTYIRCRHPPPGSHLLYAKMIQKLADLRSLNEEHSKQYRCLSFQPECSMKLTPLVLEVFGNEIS

[25] = target: Protein smoothened (Homo sapiens) (UniProt Q99835); test: Displacement of BODIPY-cyclopamine from full length human SMO receptor overexpressed in HEK293T cell membranes up to 10 uM after 5 hrs by fluorescence polarization assay; conditions: HEK-293T
In short: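 Membranes from HEK293T cells transfected with full-length human Smo, collected 24 h post-transfection. Cells lysed in hypotonic buffer (50 mM Tris-HCl, 1 mM EDTA, pH 7.5, protease inhibitors) by syringe passage. Membranes pelleted at 20000g after a 500g spin. Membranes (10 μg/well) incubated with BODIPY-cyclopamine (5 nM) and compound at 30 °C for 5 h. Fluorescence polarization at ex 485/em 528. Triplicate.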

[26] = system: C3H 10T1/2; test: Effect on CYP24A1 RNA level in VDR-knockdown mouse C3H10T1/2 cells at 5 uM after 24 hrs by qPCR analysis; type: functional, cell-based

Protein smoothened (Homo sapiens), sequence (Q99835 whole entry): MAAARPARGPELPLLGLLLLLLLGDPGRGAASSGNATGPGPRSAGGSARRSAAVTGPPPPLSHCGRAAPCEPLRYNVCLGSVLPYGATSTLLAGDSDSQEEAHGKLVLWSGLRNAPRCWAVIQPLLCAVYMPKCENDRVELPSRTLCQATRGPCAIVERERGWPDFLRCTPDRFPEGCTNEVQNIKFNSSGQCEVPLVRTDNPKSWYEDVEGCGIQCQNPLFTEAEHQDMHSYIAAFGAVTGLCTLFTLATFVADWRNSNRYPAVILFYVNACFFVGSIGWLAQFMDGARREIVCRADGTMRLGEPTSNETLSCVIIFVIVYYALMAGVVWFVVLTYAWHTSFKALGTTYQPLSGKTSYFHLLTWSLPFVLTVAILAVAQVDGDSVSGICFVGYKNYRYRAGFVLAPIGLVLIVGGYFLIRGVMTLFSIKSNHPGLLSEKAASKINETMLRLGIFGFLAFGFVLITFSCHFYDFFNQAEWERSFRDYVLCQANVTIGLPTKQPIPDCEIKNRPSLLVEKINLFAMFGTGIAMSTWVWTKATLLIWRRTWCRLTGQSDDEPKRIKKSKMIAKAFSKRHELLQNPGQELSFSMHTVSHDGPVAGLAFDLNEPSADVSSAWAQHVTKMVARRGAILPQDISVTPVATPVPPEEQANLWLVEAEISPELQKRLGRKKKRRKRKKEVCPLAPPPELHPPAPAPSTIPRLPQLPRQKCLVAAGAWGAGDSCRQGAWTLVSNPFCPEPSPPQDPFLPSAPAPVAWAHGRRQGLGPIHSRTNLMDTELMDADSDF

C=C1/C(=C\C=C2/CCC[C@]3(C)[C@@H]([C@H](C)CCCC(C)(C)O)CC[C@@H]23)C[C@@H](O)C[C@@H]1O
Activity [1]: Active | inhibition [2]: Active | inhibition [3]: Active | Activity [4]: Active | Activity [5]: Active

C=C1CC[C@H](O)C/C1=C/C=C1\CCC[C@]2(C)[C@@H]([C@H](C)CCCC(C)C)CC[C@@H]12 [CHOLECALCIFEROL]
Activity [6]: Active | IC50 [7]: > 10 µM | Activity [8]: Active | fold change (FC) [9]: 764 | inhibition [10]: Active | inhibition [11]: inactive | inhibition [12]: Active | fold change (FC) [13]: 8340 | Activity [14]: Active | inhibition [15]: Active | IC50 [16]: > 10 µM | Activity [17]: 35.7% | IC50 [18]: 2.9 µM | inhibition [19]: Dose-dependent effect | IC50 [19]: 4.1 µM | inhibition [20]: inactive | IC50 [21]: 2.1 µM | inhibition [22]: inactive | inhibition [23]: Active | fold change (FC) [24]: 149 | inhibition [25]: inactive

CC(C)CCC[C@@H](C)[C@H]1CC[C@H]2[C@@H](OC(=O)c3cccc(O)c3)CCC[C@]12C
Activity [6]: inactive | IC50 [7]: 3.7 µM | Activity [8]: Active | fold change (FC) [9]: 1.9 | inhibition [10]: inactive | inhibition [12]: Active | fold change (FC) [13]: 22.2 | Activity [14]: inactive | inhibition [15]: inactive | IC50 [16]: 3.6 µM | Activity [17]: 1.9% | IC50 [18]: 1.1 µM | inhibition [19]: Dose-dependent effect | IC50 [19]: 0.74 µM | IC50 [21]: 5.2 µM | inhibition [22]: inactive | fold change (FC) [24]: 1.9 | inhibition [25]: inactive | Activity [26]: inactive

— ChEMBL document CHEMBL3259768, “Structure-activity relationships for vitamin D3-based aromatic a-ring analogues as hedgehog pathway inhibitors” (J Med Chem, 2014)
